# Results pooled from the literature.
# Compare with care: the assays were run in different laboratories.
# Target: Activin receptor type-1-like (ACVRL1, Homo sapiens, UniProt P37023)
Structure (SMILES),assay,conditions,remaining binding [%]
O=C(c1ccc(Nc2ncc(Cl)c(-c3cc4ccccc4s3)n2)cc1)N1CCC(N2CCCC2)CC1,"binding, competition with immobilised ligand",1 µM,100
c1cncc(-c2cccc(Nc3nccc(NC4CCCCC4)n3)c2)c1,"binding, competition with immobilised ligand",10 µM,52
Cc1cnc(Nc2ccc(C(=O)N3CCC(N4CCCC4)CC3)cc2)nc1-c1cc2ccccc2s1,"binding, competition with immobilised ligand",1 µM,100
O=C(Nc1c[nH]nc1C(=O)NC1CCNCC1)c1cc(F)cc(F)c1,"binding, competition with immobilised ligand",1 µM,94
CC1=C(C#N)[C@@H](c2ccc3[nH]nc(C)c3c2)C(C#N)=C(c2ccc(Cl)cc2)N1,"binding, competition with immobilised ligand",1 µM,79
COc1cnc(Nc2cccc(S(N)(=O)=O)c2)nc1N1CCN(c2ccccc2)C(=O)C1,"binding, competition with immobilised ligand",1 µM,95
CC(=O)N1CCC(c2ccc(C(=O)NC3=NCCN3)cc2C(F)(F)F)CC1,"binding, competition with immobilised ligand",1 µM,100
CC1CCCN1c1nccc(-c2cnn3ncccc23)n1 (stereo not shown),binding,1 µM,89
CCc1ccccc1C(=O)Nc1n[nH]c2c(C)c(F)c(C3C(C#N)=C(C)N(C)C(C)=C3C#N)cc12,"binding, competition with immobilised ligand",1 µM,75
F[C@@H]1CCN(c2nccc(-c3cnn4ncccc34)n2)C1,binding,1 µM,88
COc1cnc(Nc2cccc(S(N)(=O)=O)c2)nc1N1CCN(c2ccccc2)CC1,"binding, competition with immobilised ligand",1 µM,98
CCN1CCN(Cc2ccc(C(=O)Nc3ccc(C)c(Oc4ccc5c(c4)CC(=O)N5)c3)cc2C(F)(F)F)CC1,"binding, competition with immobilised ligand",1 µM,100
CCCCN(CCCC)C(=O)CN1C[C@@H](c2cc(OC)c3c(c2)OCO3)[C@H](C(=O)O)[C@H]1CC(C)(C)CCC,"cell-free assay, competition with immobilised ligand",1 µM,99.4
Cc1cnn2ncc(-c3ccnc(N(C)C)n3)c2c1,binding,1 µM,91
CS(=O)(=O)c1cc(C2(NC(=O)c3cncc4c3cnn4-c3ccc(F)cc3)CC2)ccn1,"cell-free assay, competition with immobilised ligand",1 µM,100
C[C@@H](c1ccc(-n2cnc3c(N)ncnc32)cc1)N1CCc2nn(C)c(Cc3ccccc3)c2C1=O,"binding, competition with immobilised ligand",0.1 µM,66
N[C@@H]1CCN(c2nccc(-c3cnn4ncccc34)n2)C1,binding,1 µM,100
CCOCCn1cc(C(=O)Nc2ccc(-n3nc(-c4cccnc4)cc3C(F)(F)F)cn2)ccc1=O,"cell-free assay, competition with immobilised ligand",1 µM,100
CN(C)c1ncc(F)c(-c2cnn3ncccc23)n1,binding,1 µM,100
CC1=C(C#N)C(c2ccc3c(c2)c(NC(=O)c2ccccc2C)nn3C)C(C#N)=C(C)N1,"binding, competition with immobilised ligand",1 µM,97
c1cnn2ncc(-c3ccnc(N4CCC45COC5)n3)c2c1,binding,1 µM,100
O=C(c1ccc(Nc2ncc(Cl)c(-c3ccc(Cl)s3)n2)cc1)N1CCC(N2CCCC2)CC1,"binding, competition with immobilised ligand",1 µM,100
